{"source": "ChEMBL document CHEMBL1158008", "about": "“New bioactive flavonoids and stilbenes in cubé resin insecticide” (J Nat Prod, 1999)", "key": {"[1]": {"experiment": "Cytotoxicity against mouse Hepa1clc7 cells after 72 hrs", "format": "functional, cell-based", "in_short": "(§1)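 Test compound added to cultured cells, 72 h incubation, then viability read by MTT (3-(4,5-dimethylthiazol-2-yl)-2,5-diphenyltetrazolium bromide) reduction. IC50 derived from eight replicates per assay.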"}, "[2]": {"experiment": "Inhibition of bovine NADH-ubiquinone oxidoreductase", "set-up": "species or system Bos taurus", "in_short": "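Bovine heart electron transport particles (inverted inner mitochondrial membrane vesicles, 40 µg protein) preincubated with compound 5 min at 25 °C in 50 mM phosphate pH 7.4, 250 mM sucrose. NADH added (28 µM final); activity followed as A340 loss over 3 min. IC50 from three experiments.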"}, "MCF7": {"tested_on": "MCF7", "experiment": "Cytotoxicity against human MCF7 cells after 72 hrs", "format": "functional, cell-based", "settings": "MCF7, 72 h", "in_short": "as §1"}}, "data": [{"smiles": "COc1cc(OC)c(-c2coc3c4c(ccc3c2=O)OC(C)(C)[C@@H](O)[C@H]4O)cc1OC", "note": "(relative stereo)", "values": [{"measurement": "IC50", "setting": "[1]", "result": "> 30", "unit": "µM"}, {"measurement": "IC50", "setting": "[2]", "result": "> 30", "unit": "µM"}, {"measurement": "IC50", "setting": "MCF7", "result": "> 30", "unit": "µM"}]}, {"smiles": "COc1cc(/C=C/C(=O)c2ccc3c(c2O)C=CC(C)(C)O3)ccc1O", "values": [{"measurement": "IC50", "setting": "[1]", "result": 5.9, "unit": "µM"}, {"measurement": "IC50", "setting": "[2]", "result": 4.8, "unit": "µM"}, {"measurement": "IC50", "setting": "MCF7", "result": 10, "unit": "µM"}]}, {"smiles": "CC1(C)C=Cc2c(ccc(C(=O)/C=C/c3ccc(O)cc3)c2O)O1", "values": [{"measurement": "IC50", "setting": "[1]", "result": 10, "unit": "µM"}, {"measurement": "IC50", "setting": "[2]", "result": 4.9, "unit": "µM"}, {"measurement": "IC50", "setting": "MCF7", "result": 27, "unit": "µM"}]}, {"smiles": "COc1cc([C@@H]2CC(=O)c3c(O)c(CC=C(C)C)c4c(c3O2)C=CC(C)(C)O4)ccc1O", "values": [{"measurement": "IC50", "setting": "[1]", "result": 3.5, "unit": "µM"}, {"measurement": "IC50", "setting": "[2]", "result": 0.68, "unit": "µM"}, {"measurement": "IC50", "setting": "MCF7", "result": 3, "unit": "µM"}]}, {"smiles": "O=c1c(-c2ccc(O)cc2)coc2cc(O)cc(O)c12", "note": "[GENISTEIN]", "values": [{"measurement": "IC50", "setting": "[1]", "result": 11, "unit": "µM"}, {"measurement": "IC50", "setting": "[2]", "result": 35, "unit": "µM"}, {"measurement": "IC50", "setting": "MCF7", "result": "> 30", "unit": "µM"}]}, {"smiles": "COc1cc(/C=C/c2ccc3c(c2)OC(C)(C)C=C3)cc(OC)c1OC", "values": [{"measurement": "IC50", "setting": "[1]", "result": 7, "unit": "µM"}, {"measurement": "IC50", "setting": "[2]", "result": 4.9, "unit": "µM"}, {"measurement": "IC50", "setting": "MCF7", "result": 24, "unit": "µM"}]}, {"smiles": "Oc1ccc(/C=C/c2cc(O)cc(O)c2)cc1", "note": "[RESVERATROL]", "values": [{"measurement": "IC50", "setting": "[1]", "result": 11, "unit": "µM"}, {"measurement": "IC50", "setting": "[2]", "result": 26, "unit": "µM"}, {"measurement": "IC50", "setting": "MCF7", "result": "> 30", "unit": "µM"}]}, {"smiles": "COc1ccc([C@@H]2CC(=O)c3c(O)c(CC=C(C)C)c4c(c3O2)C=CC(C)(C)O4)cc1OC", "values": [{"measurement": "IC50", "setting": "[1]", "result": 8.5, "unit": "µM"}, {"measurement": "IC50", "setting": "[2]", "result": 2.1, "unit": "µM"}, {"measurement": "IC50", "setting": "MCF7", "result": 6.6, "unit": "µM"}]}, {"smiles": "COc1cc(/C=C/c2ccc(O)cc2)cc2c1C=CC(C)(C)O2", "values": [{"measurement": "IC50", "setting": "[1]", "result": 8.5, "unit": "µM"}, {"measurement": "IC50", "setting": "[2]", "result": 5.3, "unit": "µM"}, {"measurement": "IC50", "setting": "MCF7", "result": "> 30", "unit": "µM"}]}, {"smiles": "COc1ccc([C@@H]2CC(=O)c3c(O)c(CC=C(C)C)c4c(c3O2)C=CC(C)(C)O4)cc1O", "values": [{"measurement": "IC50", "setting": "[1]", "result": 3.9, "unit": "µM"}, {"measurement": "IC50", "setting": "[2]", "result": 2, "unit": "µM"}, {"measurement": "IC50", "setting": "MCF7", "result": 6.9, "unit": "µM"}]}, {"smiles": "COc1cc(/C=C/c2cc(OC)c3c(c2)OC(C)(C)C=C3)ccc1O", "values": [{"measurement": "IC50", "setting": "[1]", "result": 13, "unit": "µM"}, {"measurement": "IC50", "setting": "[2]", "result": 8.1, "unit": "µM"}, {"measurement": "IC50", "setting": "MCF7", "result": "> 30", "unit": "µM"}]}, {"smiles": "COc1ccc([C@@H]2CC(=O)c3cc(CC=C(C)C)c4c(c3O2)C=CC(C)(C)O4)cc1OC", "values": [{"measurement": "IC50", "setting": "[1]", "result": 5.1, "unit": "µM"}, {"measurement": "IC50", "setting": "[2]", "result": 2.6, "unit": "µM"}, {"measurement": "IC50", "setting": "MCF7", "result": 5.7, "unit": "µM"}]}]}
